# Screens deposited in PubChem BioAssay by Broad Institute.
# Sampled rows, rich in hits. Any-hit rate of the full collection: about 2.8%.
# CAL PDZ FP-1: inhibitors of human CAL PDZ peptide binding; actives 0.02% (n = 330,000); AID 504414; inhibition, % at 20 µM; purified CAL PDZ, TMR-peptide fluorescence polarization, 1 h;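 active = highest replicate inhibition of at least 40%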
#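 System: purified tagged CAL PDZ domain construct (CerCALP). Schedule: 1 h incubation at room temperature before polarization reading. Medium: 25 mM sodium phosphate pH 7.4, 150 mM NaCl, TCEP, IgG, Thesit. Read-out: percent inhibition from loss of millipolarization. Measured by: FP readout, S and P plane fluorescence. Probe or stimulus: fluorescent TMR peptide probe.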
# SR-BI DiI inh: inhibitors of mouse SR-BI mediated HDL lipid uptake; Q61009; ldlA[mSR-BI] CHO cells, DiI-HDL uptake fluorescence, 3 h; inhibition, % at 12.5 µM; actives 0.96% (n = 320,000); AID 488896;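 active = mean replicate inhibition of at least 70% and a set share of replicates each scoring 70 or more; inconclusive = meets just one of the two criteria; inactive = fails both criteria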
# dFosB act: enhances mouse delta FosB homodimer DNA binding; actives 0.99% (n = 340,000); activation, % at 25 µM; purified delta FosB, TAMRA-CDK5 oligo fluorescence polarization; percent of positive-control signal above neutral wells;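 active = mean activation above about 17%, with every replicate also reaching it, limit read from the data, passing the limit was not always enough; inconclusive = only one of the two conditions met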
# Target sequence (P13346 whole entry, looked up): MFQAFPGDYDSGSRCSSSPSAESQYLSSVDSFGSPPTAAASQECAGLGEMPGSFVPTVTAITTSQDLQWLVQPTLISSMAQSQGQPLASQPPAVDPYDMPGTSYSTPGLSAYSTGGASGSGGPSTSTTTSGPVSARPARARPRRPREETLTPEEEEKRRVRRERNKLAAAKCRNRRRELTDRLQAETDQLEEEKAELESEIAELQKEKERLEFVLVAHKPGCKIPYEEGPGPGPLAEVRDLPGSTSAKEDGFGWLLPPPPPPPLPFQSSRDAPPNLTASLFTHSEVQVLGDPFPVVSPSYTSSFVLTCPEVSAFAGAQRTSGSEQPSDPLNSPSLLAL
# SR-BI uptake up: enhances SR-BI lipid uptake from DiI-HDL. CHO ldlA[mSR-BI] cells, DiI-HDL uptake fluorescence, 3 h; 100 = double the neutral-control signal. activation, % at 12.5 µM. actives 0.096% (n = 320,000);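 active = mean replicate activation of at least 60% and every replicate at or above 60%; inconclusive = mean or all-replicate condition met, but not both; inactive = mean below 60% and not all replicates reaching 60%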
#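 Test system: SR-BI-overexpressing, LDLR-lacking CHO cells; Also added: labelled HDL, 10 µg/mL; Measured by: bottom-read cell fluorescence after medium removal, ex 550/em 595 nm; Timing: 3 h uptake period with compound, 37 °C; Buffer or medium: F12, 0.5% BSA, 25 mM HEPES; Doses: single compound concentration, delivered by pin transfer.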
# CAL PDZ FP-2: inhibitors of human CAL PDZ peptide binding. Q9HD26. purified CAL PDZ, TMR-peptide fluorescence polarization, 1 h. inhibition, % at 24.9 µM. actives 0.92% (n = 300,000). AID 602252;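 active = mean inhibition of at least 30% with at least half of replicates also reaching 30%; inconclusive = no clear call, values can overlap the other calls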
# Hits are given with their value; - = inactive; ? = inconclusive; . = no result given.
SMILES,CAL PDZ FP-1,SR-BI DiI inh,dFosB act,SR-BI uptake up,CAL PDZ FP-2
COc1ccc(C2CC(=O)C=C(NCc3ccccc3)C2)cc1 (centres undefined),-,-,-,-,-
Cc1cc(C)c(S(=O)(=O)N2CCN(C(=O)c3c(C)nn(-c4ccccc4)c3Cl)CC2)c(C)c1,-,78,-,-,-
COC(=O)c1cc(S(=O)(=O)NCc2cccs2)c[nH]1,-,-,-,-,-
COc1ccc(-c2sc(NC(C)=O)nc2-c2ccccc2)cc1,-,80,-,-,-
CCOc1ccc(NCc2nnc(SCC(=O)Nc3nc(-c4ccccc4)cs3)n2-c2ccccc2)cc1,-,75,-,-,-
COc1ccccc1/C=N/NC(=O)c1ccc2c(c1)OCO2,.,-,-,-,69.9
O=C(COC(=O)Cc1ccc(F)cc1)NC1CCCCC1,-,-,-,-,34
O=C1c2cccc3cccc(c23)C(=O)N1CC1CCN(CC(O)COCc2ccc3c(c2)OCO3)CC1 (centres undefined),-,70,-,-,-
CCOc1ccccc1C1c2[nH]c3ccccc3c2C[C@H]2C(=O)N(C3CCN(Cc4ccccc4)CC3)CC(=O)N12 (some centres undefined),-,-,63,-,-
CCN1CCN(Cc2ccc(NC(=O)c3ccc(C)c(NC(=O)N4CCNC4=O)c3)cc2C(F)(F)F)CC1,-,-,-,-,-
Nc1cccc(CCc2ccncc2)c1,-,-,-,-,-
Cc1ccc(Nc2nnc(-c3ccc(N4CCOCC4)c([N+](=O)[O-])c3)c3ccccc23)cc1,-,-,-,-,-
COc1ccc([N+](=O)[O-])cc1NC(=O)c1ccc(N2C(=O)CCC2=O)cc1,-,.,-,.,.
Cc1ccc(S(=O)(=O)Nc2cccc(C(=O)NCC3(N4CCCCC4)CCCCC3)c2)cc1F,-,-,-,-,-
CC(C)(C)Nc1nc(-c2ccc3c(c2)CCN3C(=O)C2CC2)cs1,-,.,-,.,-
CON/C=C(\C=Nc1ccc(Cl)cc1)c1ncc(C(F)(F)F)cc1Cl,-,73,-,-,.
CSc1cccc(-n2ccc(=O)c(C)c2C)c1,-,-,-,-,-
Cc1ccc(C(C)C)c(OCCCN(C)Cc2ccccc2)c1,-,-,-,-,-
O=C(N/N=C/C=C/c1ccccc1)c1cnccn1,-,-,-,240,-
O=C(NCC1CCCO1)c1ccc2c(c1)N(Cc1ccc(F)cc1)CCS2 (centres undefined),-,-,-,-,-
O=C(COC(=O)/C=C/c1cccc(Cl)c1)NCCc1ccc(Cl)cc1Cl,-,-,-,83,.
COc1ccccc1NC(=O)/C(C#N)=C/c1cccn1C,-,-,-,-,-
O=C(c1c[nH]c(C(=O)N2CCN(c3ccccc3F)CC2)c1)c1cccc(Cl)c1Cl,-,-,-,-,-
Cc1cc(C(=O)NC2CCCN(Cc3ccc(Cl)cc3)C2)n(C)n1 (centres undefined),-,-,-,.,-
CC(C)(CNC(=O)c1cc2ccccc2o1)N1CCOCC1,-,-,-,-,67
SMILES,CAL PDZ FP-1,SR-BI DiI inh,dFosB act,SR-BI uptake up,CAL PDZ FP-2
O=c1ccc2c(-c3ccccc3)c3ccc(O)cc3oc-2c1,.,-,-,-,-
N/C(=N\OC(=O)c1ccccc1F)c1cccc([N+](=O)[O-])c1,-,-,-,-,.
Cc1nnc(SCC(=O)Nc2c(Cl)cccc2Cl)n(N)c1=O,-,-,-,-,-
COc1ccc(C(=O)Nc2nc3c(s2)Cc2cc(OC)ccc2-3)cc1,-,87,-,-,-
CN(Cc1nc2ccccc2c(=O)[nH]1)C(=O)c1cccc(NC(=O)c2cccs2)c1,-,-,-,-,66
COc1ccc(/C=N/NC(=O)c2cccc(NC(=O)c3ccccc3Cl)c2)c(OC)c1,.,77,-,-,-
CC(=O)c1c(C)[nH]c(C(=O)CSc2nnc(-c3ccco3)n2Cc2ccccc2)c1C,-,80,-,-,.
CCn1c(=S)[nH]c2sc3c(c2c1=O)CCCC3,-,-,-,-,.
N#C/C(=N/Nc1ccc(OC(F)(F)F)cc1)C(N)=S,-,-,-,-,-
COc1ccc(-c2nc(NC(C)=O)sc2-c2ccccc2)cc1,-,-,-,-,-
COc1ccc(CCNC(=O)c2ccc3c(c2)N(Cc2ccccc2)CCS3)cc1OC,-,-,-,-,-
C#CCOCCOCCOCCNc1nc(N2CCN(C(=O)[C@H](CCC(=O)O)n3cc(C(N)CC(C)C)nn3)CC2)nc(N2CCN(C(=O)[C@H](Cc3cc4ccccc4[nH]3)n3cc(C(N)[C@H](C)CC)nn3)CC2)n1 (some centres undefined),-,-,-,-,-
O=C(Nc1ccc(CN2CCOCC2)cc1)c1ccc(-c2cccc(Cl)c2)o1,-,-,-,-,89
CCc1ccc2oc(C(=O)NCCc3ccc(S(N)(=O)=O)cc3)cc(=O)c2c1,-,-,-,-,-
N#CC1C(=O)NC(=O)CC12CCCCC2 (centres undefined),-,-,-,-,80
C=CCN1C(=O)C(C)S/C1=N\S(=O)(=O)c1ccc(Cl)cc1 (centres undefined),-,-,-,-,-
Cc1nc(NC(=O)/C=C/c2ccccc2)sc1C(=O)NCCO,-,-,-,-,.
NC(=O)c1cc(-c2ccncc2)nc2ccc(Cl)cc12,-,-,-,-,-
CNC(=O)c1cccc(NC(=O)c2cc(-c3ccccc3)nc3c2cnn3C(C)C)c1,-,82,-,-,-
CCC(C)C(NC(=O)c1ccccc1NC(=O)c1ccco1)C(=O)NNC(=O)c1ccc(OC)cc1 (centres undefined),-,-,-,-,-
COc1cc(/C=N/NC(=O)c2cncc(Br)c2)cc([N+](=O)[O-])c1O,-,120,-,-,-
Cc1cccc(/C=N\NC(=O)c2ccc(Cl)cc2)c1O,-,140.8,-,-,-
CCc1ccc2oc(C(=O)Nc3nonc3C)c(C)c2c1,-,-,-,-,-
CC(C)OC(=O)C(C)(C)Oc1ccc(C(=O)c2ccc(Cl)cc2)cc1,-,93,-,-,-
COc1cccc(Nc2nc(-c3cccc(N4C(=O)c5ccccc5C4=O)c3)cs2)c1,-,91,-,-,-
Cn1c(N)c(N2CCCCC2)c(=O)n(CC(=O)Nc2cccc(C#N)c2)c1=O,-,-,-,-,-
Cc1cccc(NC2=Nc3ccccc3N3C2=Nc2c(c(C)nn2-c2ccccc2)C3c2ccc(O)c(O)c2)c1 (centres undefined),-,103,-,-,-
Cc1ccc(OCCNC(=O)c2ccc(NC(=O)CC3SC(N4CCCC4)=NC3=O)cc2)cc1 (centres undefined),-,-,-,-,-
